Data on 4 compounds can be found in article PMC10832541 (Microbial Biotechnology, 2024).

A word on the MIC: it is the least concentration at which growth counts as inhibited. Lower therefore signals inhibition by little substance. For orientation: solubility means the dissolved amount per volume that the medium holds. Read a low solubility as a poorly soluble substance. One may read the aqueous solubility as the concentration that dissolves in the medium under given conditions.

Values after ≈ are worked out from the molar mass of the structure shown. “Also recorded” adds a separate entry of the source.

One data set deals with SrGT822. The data set is described as follows: Substrate spectrum of SrGT822. The format is biochemical, Streptomyces sp. 147326. The note with it: dTDP‐L‐rhamnose as donor; LC-MS analysis; products not purified. A digest of the protocol:
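SrGT822 from Streptomyces sp. 147326 carried a C-terminal His-tag in pET22b(+). It was expressed in E. coli BL21(DE3) with 0.5 mM IPTG at 20°C for 12 h and purified by nickel affinity. Seventeen compounds from various classes were tested as acceptors, with dTDP-L-rhamnose as donor, under the optimized reaction parameters.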

The subject of a further data set is MRSA. The data set is described as follows: In vitro antibacterial activity. The data set is classed as cell-based, methicillin‐resistant Staphylococcus aureus. The note with it: MRSA strains; CLSI guidelines; range over strains.
The next data set concerns MRSE. The data set is described as follows: In vitro antibacterial activity. The format is cell-based, methicillin‐resistant Staphylococcus epidermidis. The note with it: MRSE strains; CLSI guidelines; range over strains.
The next data set deals with Enterococcus faecalis. The data set is described as follows: In vitro antibacterial activity. The data set is classed as cell-based. The note with it: Enterococcus faecalis strains; CLSI guidelines; range over strains.
In data set [1] the test system is MRSA, MRSE, Enterococcus faecalis and Enterococcus faecium. The data set is described as follows: In vitro antibacterial activity, MIC range over all tested pathogens. The data set is classed as cell-based. The note with it: E. faecalis and E. faecium strains.
A further data set deals with Enterococcus faecium. The data set is described as follows: In vitro antibacterial activity. The data set is classed as cell-based. The note with it: Enterococcus faecium strains; CLSI guidelines; range over strains.
The nature of data set [2]: Aqueous solubility at pH 5.0 to 7.0. The data set is classed as physicochemical. The note with it: pH 6, water. The essentials:
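Test compound quantified by HPLC against a standard curve (31.25–1000 ng/mL), with linear regression of peak area against concentration. Aqueous solubility was determined in solutions of pH 5.0 to 7.0, following a previously described method.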

The next data set has as its system MRSA infection. The data set is described as follows: In vivo protection of mice infected with MRSA. The note with it: data not shown.
For data set [3] the following is noted: in water, compared with NOS‐R at pH 6.0; ref Zhao et al., 2023; cited from earlier work.

Take nocathiacin I [compound 17]: the “conversion rate (monorhamnosylation as a substrate of SrGT822)” value in the data set with SrGT822 was “below 60%”.

In the case of `CN[C@H](CC(C)C)C(=O)N[C@H]1C(=O)N[C@@H](CC(N)=O)C(=O)N[C@H]2C(=O)N[C@H]3C(=O)N[C@H](C(=O)N[C@H](C(=O)O)c4cc(O)cc(O)c4-c4cc3ccc4O)[C@H](O)c3ccc(c(Cl)c3)Oc3cc2cc(c3O[C@@H]2O[C@H](CO)[C@@H](O)[C@H](O)[C@H]2O[C@H]2C[C@](C)(N)[C@H](O)[C@H](C)O2)Oc2ccc(cc2Cl)[C@H]1O` [Vancomycin], the MIC lay within 0.25 to 2 µg/mL in the data set with MRSA, 0.125 to 1 µg/mL in the data set with MRSE, 1 to 2 µg/mL in the data set on Enterococcus faecalis and 1 to 2 µg/mL in the data set on Enterococcus faecium. Also, in [1], the “MIC values against all the tested pathogens” value was 0.125 to 2 µg/mL.

As for `C=C(NC(=O)c1csc(-c2nc3c(cc2O[C@@H]2O[C@@H](C)[C@H](O)[C@@H](O)[C@H]2O)-c2nc(cs2)C(=O)NC(C(C)O)C(=O)N/C(=C\C)c2nc(cs2)C(=O)NC2CC(O)C(=O)OCc4cccc5[nH]c(c(C)c45)C(=O)SCC(NC(=O)c4csc2n4)c2nc-3cs2)n1)C(N)=O` (stereo partly shown) [NOS‐R], the MIC lay within 0.03125 to 0.0625 µg/mL in the data set on MRSA, 0.03125 to 0.0625 µg/mL against MRSE, 0.0078 to 0.0156 µg/mL against Enterococcus faecalis and 0.0078 to 0.0156 µg/mL against Enterococcus faecium. This compound also returned a solubility in data set [2] of 0.526 µg/mL (≈ 0.384 µM). For the same compound, the “in vivo protection against MRSA infection” value with MRSA infection is recorded as “new protective effect against MRSA infection in mice; also recorded: potential in vivo protection”. Further, the “MIC values against all the tested pathogens” value in data set [1] was 0.0078 to 0.0625 µg/mL.

For `C=C(NC(=O)c1csc(-c2nc3c(cc2O)-c2nc(cs2)C(=O)NC(C(C)O)C(=O)N/C(=C\C)c2nc(cs2)C(=O)NC2CC(O)C(=O)OCc4cccc5[nH]c(c(C)c45)C(=O)SCC(NC(=O)c4csc2n4)c2nc-3cs2)n1)C(N)=O` (stereo not shown) [NOS, Nosiheptide], the aqueous solubility in [3] was 0.0283 µg/mL (≈ 0.0232 µM). For the same compound, the MIC in the data set with Enterococcus faecalis and against Enterococcus faecium was 0.0078 to 0.0156 µg/mL each time.
